Compound activity deposited in PubChem by Broad Institute.
Rows were chosen to be rich in hits. Some 2% of all compounds tested hit in one or more screens of this group.
CaV13 FRET inh = Disruptors of the CACNA1D IQ motif to Ca2+-dependent inactivation inhibitor domain association, primary screening, Förster resonance energy transfer in intact living … | HEK cells, CFP/YFP FRET ICDI-IQ, plate reader, 10 min; percent FRET-ratio fall versus neutral wells | inhibition, % at 12.3 µM | 340,000 compounds, 0.098% hits;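 active means mean replicate inhibition of at least 30% and at least 1% of replicates passing that level; inconclusive means only one of the two criteria is met; inactive means neither criterion is met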;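 further: 0% = median of the neutral control wells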
Casp6 inh = blocks human caspase-6 cleavage activity | inhibition, % at 12.5 µM | purified caspase-6, Z-VEID-R110 cleavage fluorescence | 350,000 compounds, 0.53% hits | AID 686996;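 active means mean inhibition across replicates at least about 35%, with every replicate also reaching that limit, limit read from the data; inconclusive means only one of the two criteria met; inactive means neither criterion met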;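 further: 0% = median of neutral control wells and 100% = no fluorescence left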
Target sequence (P55212 24-179 limits assumed): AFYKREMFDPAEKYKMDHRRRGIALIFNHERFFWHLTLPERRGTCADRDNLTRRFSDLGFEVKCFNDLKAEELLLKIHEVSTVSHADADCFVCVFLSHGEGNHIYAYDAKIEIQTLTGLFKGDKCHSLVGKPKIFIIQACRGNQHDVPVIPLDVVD
Target sequence (P55212 194-293 limits assumed): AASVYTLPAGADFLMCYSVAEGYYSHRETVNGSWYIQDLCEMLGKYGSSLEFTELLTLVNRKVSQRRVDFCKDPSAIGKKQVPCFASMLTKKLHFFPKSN
Xi reactivation = X-chromosome reactivation activator; XiGFP mouse fibroblasts, % GFP-positive cells imaging, 3 d; cells co-treated with 5-aza-dC sensitizer; scaled so ellipticine positive control = 100%; activation, % at 7.58 µM; 360,000 compounds, 0.055% hits; AID 743238;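 active means mean normalized replicate activation at least 10% and every replicate at or above 10%; inconclusive means only one of the two criteria met; inactive means mean below 10% and not all replicates reach 10%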;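 further: 0% = median of on-plate neutral control wells and 100% = ellipticine 6 µM median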
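Material: XiGFP fibroblasts, SV40-immortalized. Buffer or medium: DMEM plus 5-aza-dC sensitizer. Compound: single concentration per compound, delivered by pin transfer. Times: 3 days compound exposure. Controls: ellipticine 6 µM.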
DENV2 CPE rescue = protects cells from dengue virus 2 cytopathic effect; 350,000 compounds, 1.7% hits; AID 651640; DENV2-infected cells, cytopathic effect rescue, plate reader; CPE inhibition, % at 9.99 µM; in the data active means CPE inhibition above about 20%, passing the limit was not always enough; inconclusive means no clear call, values can overlap the other calls; tested in BHK-21 cells;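 further: 0% = median of neutral control wells and 100% = median of positive control wells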
FN deposit inh = fibronectin deposition inhibition | AH1F fibroblasts, Alexa488-fibronectin deposition fluorescence, overnight | inhibition, % at 12.6 µM | 350,000 compounds, 0.086% hits;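 active means mean inhibition across replicates of 30% or more, regardless of how many single replicates reach that level; inconclusive means mean under 30% yet at least half of replicates reach 30%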;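 further: positive control wells lacked labelled fibronectin entirely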
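Schedule: 1 h cell adhesion before compound, then overnight fibronectin incubation; test system: AH1F fibroblast monolayer depositing Alexa488-labelled fibronectin into matrix; quantity: 10000 AH1F cells per well; probe or stimulus: fluorescent fibronectin at 24 nM final; signal: fluorescence, ex 485 nm, em 525 nm; evaluation: percent inhibition as loss of matrix-bound fibronectin fluorescence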
Active calls of the source: *; ? = inconclusive; · = no result given.

SMILES | CaV13 FRET inh | Casp6 inh | Xi reactivation | DENV2 CPE rescue | FN deposit inh
CN(C)CCCNc1oc(-c2ccc(Cl)cc2)nc1S(=O)(=O)c1ccccc1 | -5 | -65 | 0 | 39* | 11
CC(=O)Nc1ccc2c(c1)C(=O)N(C)C[C@H](C)[C@H](CN(C)C(C)=O)O2 | · | · | 0 | · | 1
O=C1c2ccccc2C(=O)c2[nH]c(=O)[nH]c21 | -18 | 83* | 0 | -2 | -11
COc1ccc(S(=O)(=O)N(C)C[C@H]2OCCCC[C@@H](C)Oc3ccc(NS(=O)(=O)c4cccs4)cc3C(=O)N([C@@H](C)CO)C[C@H]2C)cc1 | · | 0 | 0 | 23* | ·
CCN1CCc2c(sc(NC(=O)c3ccc(S(=O)(=O)N(CC)c4ccccc4)cc3)c2C(N)=O)C1 | -4 | -2 | 73* | 12 | 0
CCc1ccc(NC(=O)c2nc(S(=O)(=O)Cc3ccccc3)ncc2Cl)cc1 | -2 | 0 | 1 | 1 | 51*
COc1cc(OC)c(C(=O)C=Cc2ccc(OC)c(OC)c2)c(OC)c1 | -7 | 1 | 0 | -1 | -8
C/C=C/c1ccc2c(c1)O[C@@H](CN(C)C(=O)C1CC1)[C@H](C)CN([C@H](C)CO)S2(=O)=O | · | · | -1 | · | -9
O=[N+]([O-])c1ccc(O)c(/C=N/n2c(CO)nc3ccccc32)c1 | -2 | -3 | 0 | 7 | -2
O=S(=O)(Cc1ccccc1)N1CC2(C1)[C@@H](c1ccccc1)[C@H](CO)N2CC1CC1 | · | · | 0 | · | -6
CCOC(=O)C(=O)N/N=C/c1ccco1 | -18 | 36* | 0 | 2 | -11
NC(=O)[C@H]1[C@@H]2C(=O)O[C@@H](c3ccccc3)[C@@H](c3ccccc3)N2[C@@H](c2ccccc2OCCO)[C@]12C(=O)Nc1ccc(C#CC3(O)CCCCCC3)cc12 | · | 2 | · | -5 | ·
Cc1cc(C)c(S(=O)(=O)Nn2cnnc2)c(C)c1 | -1 | 0 | 0 | -4 | 33*
C[C@@H]1CCCCO[C@@H](CN(C)C(=O)Nc2cccc3ccccc23)[C@H](C)CN([C@@H](C)CO)C(=O)c2cc(NS(=O)(=O)c3cn(C)cn3)ccc2O1 | · | · | 0 | 21* | ·
O=C(c1ccccc1)C(O)(Cc1ccccc1)c1ccccc1 (stereo not drawn) | -2 | 7 | 0 | 36* | -3
CN(C)C(=O)[C@H]1[C@H](CO)[C@H]2Cn3c(ccc(C4=CCCC4)c3=O)[C@@H]1N2CC1CCCC1 | · | 1 | 1 | 6 | ·
C[C@H](CO)N1C[C@H](C)[C@H](CN(C)Cc2ccccc2)Oc2c(NS(=O)(=O)c3ccc(F)cc3)cccc2C1=O | · | -1 | 0 | 104* | ·
Cc1ccccc1CN(C)C(=O)COC(=O)CSc1ccc([N+](=O)[O-])cc1 | -5 | 71* | 0 | 1 | -4
O=C(NCCNCc1ccccc1)c1ccco1 | -5 | 64* | 0 | -1 | -5
CC(C)C#Cc1cnc2c(c1)C(=O)N([C@@H](C)CO)C[C@H](C)[C@@H](CN(C)C(=O)CN1CCOCC1)O2 | · | -1 | 1 | 4 | -4
Cc1ccccc1S(=O)(=O)N1CC(=O)N2[C@H](CO)[C@@H](c3ccc(C#CC4CC4)cc3)[C@@H]2C1 | · | 2 | 0 | 4 | ·
CCC(=O)N1CCN(c2ccc(NC(=O)COc3cccc(C)c3C)cc2)CC1 | -4 | -1 | 0 | 9 | 1
C[C@@H]1CN([C@H](C)CO)C(=O)c2cccc(NC(=O)Nc3ccc4c(c3)OCO4)c2O[C@@H]1CN(C)C | · | 0 | 0 | -9 | ·
COc1ccccc1CN1[C@H](CO)[C@H]2c3ccccc3N(C(=O)c3ccncc3)C[C@H]21 | · | 2 | 0 | 95* | ·
O=C(c1ccccc1F)N1C[C@@H]2[C@H](c3ccccc31)[C@H](CO)N2C(=O)c1ccncc1 | · | 2 | 0 | -13 | -7
SMILES | CaV13 FRET inh | Casp6 inh | Xi reactivation | DENV2 CPE rescue | FN deposit inh
NS(=O)(=O)c1cccc(NC(=O)c2ccc3nc[nH]c3c2)c1 | -15 | 54* | 0 | 2 | -4
CS(=O)(=O)c1ccc(Nc2nc(C(N)Cc3ccccc3)cs2)cc1 (stereo not drawn) | -5 | -1 | 0 | 0 | -5
COCC(=O)N1CC2(C1)[C@H](c1ccccc1)[C@H](CO)N2C(=O)c1ccncc1 | · | -1 | 0 | 4 | ·
Cc1ccc(NC(=O)/C=C/c2ccc([N+](=O)[O-])s2)cc1 | -4 | · | 97* | · | -12
O=C(COc1ccccc1/C=C1\SC(=O)NC1=O)Nc1ccc(F)cc1 | -2 | 7 | 0 | · | -17
CCCCCNCc1ccc(OCc2ccc(Cl)nc2)c(OC)c1 | -7 | 16 | 0 | 31* | 1
C[C@@H]1CN([C@H](C)CO)C(=O)Cc2cc(NS(C)(=O)=O)ccc2O[C@H]1CN(C)CC1CCCCC1 | · | · | 0 | · | -27
C[C@@H]1CCCCO[C@H](CN(C)Cc2ccncc2)[C@H](C)CN([C@@H](C)CO)C(=O)c2cc(NC(=O)c3ccncc3)ccc2O1 | · | -3 | 0 | 3 | 1
O=S(=O)(Nc1cccc(-n2cnnn2)c1)c1cccc(Cl)c1 | -4 | 2 | 0 | 59* | 13
Cc1ccc(S(=O)(=O)Nc2ccc3c(c2)C(=O)N([C@@H](C)CO)C[C@H](C)[C@H](CN(C)S(=O)(=O)c2cn(C)cn2)O3)cc1 | · | -1 | 0 | 2 | ·
COc1ccccc1N(C(C)=O)C1=C(Cl)C(=O)c2ccccc2C1=O | -6 | 23 | 0 | 4 | 42*
CC(C)NC(=O)Nc1ccc2c(c1)C(=O)N(C)[C@H]1CC[C@H](CC(=O)NC3CCCCC3)O[C@H]1CO2 | · | · | 0 | 2 | -19
CC(C)NC(=O)N(C)C[C@@H]1Oc2ccc(NS(C)(=O)=O)cc2CC(=O)N(C)C[C@@H]1C | · | · | 0 | · | 10
C=CCn1c(SCC(C)=O)nc2scc(-c3ccco3)c2c1=O | -3 | 9 | 0 | -9 | 6
CCC[C@@H](CN1CCC[C@H]1CN1C(N)=NC[C@H]1CC(C)C)N1C[C@@H](Cc2ccccc2)N(CCc2ccc(Cl)c(Cl)c2)C1=N | -10 | 36* | 0 | 55* | 6
C[C@@H]1CCCCO[C@@H](CN(C)Cc2ccncc2)[C@H](C)CN([C@H](C)CO)C(=O)c2cc(NS(=O)(=O)c3ccc(F)cc3)ccc2O1 | · | 1 | 0 | -2 | -6
O=C(CCl)NC(Cc1c[nH]c2ccc(OCc3ccccc3)cc12)C(=O)O (stereo not drawn) | -19 | 36* | 0 | 4 | 2
COc1ccc(NC(=O)Nc2ccc3c(c2)C(=O)N([C@@H](C)CO)C[C@@H](C)[C@H](CN(C)C(=O)Nc2ccccc2)O3)cc1 | · | 0 | -1 | 3 | ·
